What all share (assay type): functional
One assay concerns Enterococcus faecalis. The assay can be described thus: Minimum bactericidal concentration against Enterococcus faecalis. The procedure, abridged: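 Spread-plate MBC in LB broth (pH ≈7). E. faecalis came from a blood agar colony and was grown 12 h at 37 °C with shaking to 10⁷-10⁸ cells/mL. Amphiphile was added from a sterile-water stock, with water as the control, then incubated 5 h at 37 °C with shaking. Dilutions were plated on LB agar for 24 h at 37 °C. MBC is the lowest concentration giving no colonies; the value is the mean of three experiments.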

For a further assay, the system named is Escherichia coli. The assay can be described thus: Minimum bactericidal concentration against Escherichia coli. The method in brief: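 E. coli from a freeze-dried ampule was streaked on LB agar (37 °C, 24 h), and a single colony was grown in LB for 10 h at 37 °C with shaking to 10⁸-10⁹ cells/mL. Amphiphile from a sterile-water stock, or water as the control, was incubated 5 h at 37 °C with shaking. Dilutions were spread on LB agar for 24 h at 37 °C. MBC is the lowest concentration with no colonies, averaged over three experiments.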

Another assay has as its system Staphylococcus aureus. The assay can be described thus: Minimum bactericidal concentration against Staphylococcus aureus. The procedure, abridged: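 S. aureus came from a blood agar colony and was grown in LB for 10 h at 37 °C with shaking to 10⁹-10¹⁰ cells/mL. Cells were exposed 5 h at 37 °C with shaking to amphiphile from a sterile-water stock, with water as the control. Dilutions were plated on LB agar for 24 h at 37 °C. MBC is the lowest concentration giving no colonies, averaged over three separate experiments.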

A further assay concerns Shigella sonnei. The assay can be described thus: Minimum bactericidal concentration against Shigella sonnei. The method in brief:
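A single S. sonnei colony was grown in LB for 12 h at 37 °C with shaking to 10⁷-10⁸ cells/mL, then exposed in tubes to amphiphile from a sterile-water stock, or water as the control, for 5 h at 37 °C with shaking. Diluted samples were spread on LB agar and incubated 24 h at 37 °C. MBC is the lowest concentration leaving no colonies; the value is the mean of three experiments.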

As to `CCCCCCCCCCCCCCCC[n+]1ccccc1` [CETYLPYRIDINIUM BROMIDE], the MBC against Enterococcus faecalis came out at 16.3 µM; with Escherichia coli it was 10.4 µM; in the assay on Staphylococcus aureus it was 15.6 µM; in the assay on Shigella sonnei, 12.4 µM.

For the molecule `CCCCCCCCCCCCCCC(COC(=O)C[N+](C)(C)C)(COC(=O)C[N+](C)(C)C)COC(=O)C[N+](C)(C)C`, the minimum bactericidal concentration (MBC) in the assay on Enterococcus faecalis stood at 9 µM; in the assay with Escherichia coli it was 7.3 µM; against Staphylococcus aureus it was 11.3 µM; in the assay with Shigella sonnei it was 9.6 µM.

Regarding `CCCCCCCCCCCCCCC(COC(=O)C[n+]1ccccc1)(COC(=O)C[n+]1ccccc1)COC(=O)C[n+]1ccccc1`, the MBC was found to be 4.9 µM against Enterococcus faecalis, 6.5 µM in the assay on Escherichia coli, 5.2 µM against Staphylococcus aureus and 3.5 µM against Shigella sonnei.

Consider Hexadecyl-trimethyl-ammonium bromide, for which the minimum bactericidal concentration (MBC) in the assay on Enterococcus faecalis was found to be 18.5 µM; in the assay on Escherichia coli, 16.9 µM; in the assay with Staphylococcus aureus, 18.9 µM; with Shigella sonnei, 18.3 µM.

On to `CCCCCCCCCCCCCCCCOC(=O)C[N+](C)(C)C`, for which the MBC with Enterococcus faecalis was 22.5 µM; with Escherichia coli it was 20.6 µM; against Staphylococcus aureus, 24.5 µM; with Shigella sonnei it was 33.8 µM.

Regarding `CCCCCCCCCCCCCCC(COC(=O)C[N+](C)(C)C)COC(=O)C[N+](C)(C)C`, the MBC with Enterococcus faecalis amounted to 12 µM; against Escherichia coli, 9.7 µM; with Staphylococcus aureus, 15.1 µM; with Shigella sonnei, 14.9 µM.

Regarding `CCCCCCCCCCCCCCC(COC(=O)C[n+]1ccccc1)COC(=O)C[n+]1ccccc1`, the MBC was 10.4 µM in the assay with Enterococcus faecalis, 8.2 µM against Escherichia coli, 13.9 µM in the assay with Staphylococcus aureus and 8.9 µM in the assay on Shigella sonnei.

The MBC is the smallest concentration meeting the test's criterion for killing. A high value points to weaker bactericidal potency.

These data come from ChEMBL document CHEMBL1139530, “Synthesis and antibacterial properties of novel hydrolyzable cationic amphiphiles. Incorporation of multiple head groups leads to impressive antibacterial activity” (2005).
